Laboratory results taken from ChEMBL document CHEMBL1131235, “(R)-(+)-2-[[[3-(Morpholinomethyl)-2H-chromen-8-yl]oxy]methyl] morpholine methanesulfonate: a new selective rat 5-hydroxytryptamine1B receptor antagonist” (J Med Chem, 1998).

Experiments:
[1] = target: D(1A) dopamine receptor (Rattus norvegicus, UniProt P18901); experiment: Binding affinity against Dopamine receptor D1 in rat striatum using [3H]-SCH- 23390 as the radioligand.; assay type: tissue-based
Summary of the method: (§1)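 Binding by the Jackson et al. method. 5-HT1A used [3H]OH-DPAT on rat hippocampus. α1 used [3H]prazosin, α2 [3H]RX821002 and β [3H]dihydroalprenolol, all on rat cortex. D1 used [3H]SCH-23390 on rat striatum. D2 used [3H]raclopride on LtkhD2A cell membranes.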

[2] = target: T1, Adrenergic receptor alpha-1 (Rattus norvegicus, UniProt P15823+P23944+P43140); experiment: Binding affinity against Alpha-1 adrenergic receptor in rat cortex using [3H]prazosin as the radioligand.; assay type: tissue-based, Brain; summary of the method: as §1
T1 sequence (P15823 whole entry): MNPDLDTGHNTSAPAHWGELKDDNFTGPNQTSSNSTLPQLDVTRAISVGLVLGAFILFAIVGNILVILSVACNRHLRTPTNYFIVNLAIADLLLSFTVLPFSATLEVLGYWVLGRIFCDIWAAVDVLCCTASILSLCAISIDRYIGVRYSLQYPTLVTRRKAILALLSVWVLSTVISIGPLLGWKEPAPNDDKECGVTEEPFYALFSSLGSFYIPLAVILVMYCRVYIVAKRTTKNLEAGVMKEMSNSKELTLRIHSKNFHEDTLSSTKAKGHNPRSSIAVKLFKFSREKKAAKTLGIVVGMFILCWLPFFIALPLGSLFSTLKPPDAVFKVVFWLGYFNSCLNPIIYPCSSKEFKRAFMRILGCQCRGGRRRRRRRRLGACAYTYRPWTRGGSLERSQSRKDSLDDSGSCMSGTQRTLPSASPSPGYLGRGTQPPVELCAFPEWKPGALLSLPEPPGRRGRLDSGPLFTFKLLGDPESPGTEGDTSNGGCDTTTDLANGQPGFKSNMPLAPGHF
T1 sequence (P23944 whole entry): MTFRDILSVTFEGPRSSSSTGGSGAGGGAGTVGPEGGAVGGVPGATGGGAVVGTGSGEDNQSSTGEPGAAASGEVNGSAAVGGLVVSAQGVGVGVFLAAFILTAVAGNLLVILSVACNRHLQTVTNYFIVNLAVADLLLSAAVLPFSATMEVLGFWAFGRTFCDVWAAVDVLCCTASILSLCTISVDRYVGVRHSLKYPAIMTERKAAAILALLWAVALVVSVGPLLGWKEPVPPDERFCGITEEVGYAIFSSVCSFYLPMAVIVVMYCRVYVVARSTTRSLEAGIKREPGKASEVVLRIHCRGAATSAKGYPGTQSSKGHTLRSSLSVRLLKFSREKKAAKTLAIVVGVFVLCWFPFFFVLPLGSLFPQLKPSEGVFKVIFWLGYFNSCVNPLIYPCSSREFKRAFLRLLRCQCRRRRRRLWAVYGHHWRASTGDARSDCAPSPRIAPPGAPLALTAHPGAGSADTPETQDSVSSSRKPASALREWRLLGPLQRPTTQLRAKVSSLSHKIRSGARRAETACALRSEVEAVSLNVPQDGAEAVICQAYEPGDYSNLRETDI
T1 sequence (P43140 whole entry): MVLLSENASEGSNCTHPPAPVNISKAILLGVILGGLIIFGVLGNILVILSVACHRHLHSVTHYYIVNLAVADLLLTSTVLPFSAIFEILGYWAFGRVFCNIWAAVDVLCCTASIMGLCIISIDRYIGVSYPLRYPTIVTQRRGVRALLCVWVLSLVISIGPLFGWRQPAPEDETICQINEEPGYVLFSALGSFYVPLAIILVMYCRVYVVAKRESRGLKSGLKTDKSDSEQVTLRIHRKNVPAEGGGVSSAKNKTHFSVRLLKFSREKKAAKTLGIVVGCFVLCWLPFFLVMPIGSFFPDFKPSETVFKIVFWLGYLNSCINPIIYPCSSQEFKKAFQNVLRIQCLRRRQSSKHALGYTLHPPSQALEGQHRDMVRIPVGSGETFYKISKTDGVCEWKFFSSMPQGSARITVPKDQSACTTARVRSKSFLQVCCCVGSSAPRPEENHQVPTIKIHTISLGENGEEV

[3] = target: T2, Adrenergic receptor alpha-2 (Rattus norvegicus, UniProt P22086+P19328+P22909); experiment: Binding affinity against Alpha-2 adrenergic receptor in rat cortex using [3H]RX-821002 as the radioligand.; assay type: tissue-based, Brain; summary of the method: as §1
T2 sequence (P22086 whole entry): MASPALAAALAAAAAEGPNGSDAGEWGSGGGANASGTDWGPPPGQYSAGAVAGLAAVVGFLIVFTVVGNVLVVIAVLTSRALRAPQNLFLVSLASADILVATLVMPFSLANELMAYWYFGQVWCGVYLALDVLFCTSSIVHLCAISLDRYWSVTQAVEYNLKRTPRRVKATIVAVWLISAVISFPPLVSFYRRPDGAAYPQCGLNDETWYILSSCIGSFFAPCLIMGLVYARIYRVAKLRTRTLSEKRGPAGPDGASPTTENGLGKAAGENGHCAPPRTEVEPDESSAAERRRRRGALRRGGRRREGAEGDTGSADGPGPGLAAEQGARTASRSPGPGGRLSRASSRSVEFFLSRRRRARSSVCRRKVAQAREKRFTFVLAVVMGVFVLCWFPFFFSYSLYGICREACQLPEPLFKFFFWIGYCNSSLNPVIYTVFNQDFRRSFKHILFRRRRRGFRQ
T2 sequence (P19328 whole entry): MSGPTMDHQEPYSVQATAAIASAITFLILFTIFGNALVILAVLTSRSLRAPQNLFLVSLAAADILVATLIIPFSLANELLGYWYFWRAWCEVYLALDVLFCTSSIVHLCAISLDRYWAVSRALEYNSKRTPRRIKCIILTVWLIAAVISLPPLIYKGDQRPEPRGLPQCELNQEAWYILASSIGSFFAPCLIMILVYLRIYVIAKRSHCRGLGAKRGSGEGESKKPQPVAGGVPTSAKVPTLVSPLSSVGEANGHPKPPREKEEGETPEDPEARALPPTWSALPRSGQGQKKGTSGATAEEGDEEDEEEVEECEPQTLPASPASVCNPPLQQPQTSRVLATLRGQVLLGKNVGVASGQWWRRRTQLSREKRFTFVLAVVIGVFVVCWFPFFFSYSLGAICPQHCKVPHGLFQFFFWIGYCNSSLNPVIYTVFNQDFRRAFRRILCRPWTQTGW
T2 sequence (P22909 whole entry): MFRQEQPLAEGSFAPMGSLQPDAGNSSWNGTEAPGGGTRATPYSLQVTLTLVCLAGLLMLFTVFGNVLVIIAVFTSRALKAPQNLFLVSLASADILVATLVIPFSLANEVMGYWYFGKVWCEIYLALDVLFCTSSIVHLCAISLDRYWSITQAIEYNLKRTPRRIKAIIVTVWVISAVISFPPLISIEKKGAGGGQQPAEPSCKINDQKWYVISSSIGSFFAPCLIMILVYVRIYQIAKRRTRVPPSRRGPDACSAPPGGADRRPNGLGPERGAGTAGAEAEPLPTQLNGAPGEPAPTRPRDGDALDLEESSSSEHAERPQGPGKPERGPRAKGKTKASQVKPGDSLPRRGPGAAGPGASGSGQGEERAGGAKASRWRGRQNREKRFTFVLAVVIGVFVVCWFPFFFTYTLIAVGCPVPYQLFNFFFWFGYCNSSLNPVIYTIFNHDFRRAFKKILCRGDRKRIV

Measured: Ki

D(1A) dopamine receptor, sequence (P18901 whole entry): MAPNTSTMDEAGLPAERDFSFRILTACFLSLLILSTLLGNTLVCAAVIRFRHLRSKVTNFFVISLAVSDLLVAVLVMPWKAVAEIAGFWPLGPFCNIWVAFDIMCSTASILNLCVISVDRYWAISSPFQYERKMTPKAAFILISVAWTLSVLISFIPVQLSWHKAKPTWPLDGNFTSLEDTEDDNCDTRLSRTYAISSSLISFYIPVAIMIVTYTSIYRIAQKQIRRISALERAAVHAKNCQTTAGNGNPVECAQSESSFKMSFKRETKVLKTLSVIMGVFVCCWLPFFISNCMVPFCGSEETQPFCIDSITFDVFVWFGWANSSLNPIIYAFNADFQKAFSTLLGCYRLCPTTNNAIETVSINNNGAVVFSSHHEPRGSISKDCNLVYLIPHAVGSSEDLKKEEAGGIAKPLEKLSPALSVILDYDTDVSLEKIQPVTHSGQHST

C1=C(CN2CCOCC2)COc2c1cccc2OC[C@H]1CNCCO1.CS(=O)(=O)O
> 10 µM: [1] | [2] | [3]

C1=C(CN2CCOCC2)COc2c1cccc2OC[C@@H]1CNCCO1.Cl
> 10 µM: [1] | [2] | [3]
